Measured values taken from ChEMBL document CHEMBL1932924, “Design, synthesis, and biological evaluation of 4-phenylpyrrole derivatives as novel androgen receptor antagonists” (Bioorg Med Chem, 2012).
≈ marks a conversion by molar mass, not a printed value.

Experiments:
[1] = Antitumor activity against human LNCaP-FGC cells expressing androgen receptor W741C/[…] mutant xenografted in castrated BALB/c nude mouse assessed as effect on tumor volume at 25 mg/kg, po bid administered for 29 days measured on day 28 relative to control; format: functional, LNCaP-Clone-FGC
[2] = target: T1, Androgen receptor (Homo sapiens, UniProt P10275, T878A); assay: Agonist activity at human androgen receptor T877A mutant expressed in COS7 cells assessed as luciferase activity after 24 hrs by reporter gene assay; format: functional, cell-based, COS-7
[3] = test system: Mus musculus; assay: Antiandrogenic activity in ICR mouse assessed as reduction of ventral prostate weight at 2.5 mg/kg, po bid administered for 7 days relative to control; format: functional, Prostate gland; set-up: scale not given: the % may be the effect or the level left
Outline: (§1)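 8-week-old male ICR mice, intact, dosed orally for seven days; n = 8 per group. Ventral prostate weighed the day after the last dose. Reduction = decrease in test group ÷ decrease in castrated group × 100. Controls are vehicle-treated mice. Significance by Williams test or unpaired Student's test versus control.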

[4] = target: T2, Androgen receptor (Homo sapiens, UniProt P10275); assay: Agonist activity at human androgen receptor expressed in COS7 cells assessed as luciferase activity after 24 hrs by reporter gene assay; format: functional, cell-based, COS-7
T2 sequence (P10275 whole entry): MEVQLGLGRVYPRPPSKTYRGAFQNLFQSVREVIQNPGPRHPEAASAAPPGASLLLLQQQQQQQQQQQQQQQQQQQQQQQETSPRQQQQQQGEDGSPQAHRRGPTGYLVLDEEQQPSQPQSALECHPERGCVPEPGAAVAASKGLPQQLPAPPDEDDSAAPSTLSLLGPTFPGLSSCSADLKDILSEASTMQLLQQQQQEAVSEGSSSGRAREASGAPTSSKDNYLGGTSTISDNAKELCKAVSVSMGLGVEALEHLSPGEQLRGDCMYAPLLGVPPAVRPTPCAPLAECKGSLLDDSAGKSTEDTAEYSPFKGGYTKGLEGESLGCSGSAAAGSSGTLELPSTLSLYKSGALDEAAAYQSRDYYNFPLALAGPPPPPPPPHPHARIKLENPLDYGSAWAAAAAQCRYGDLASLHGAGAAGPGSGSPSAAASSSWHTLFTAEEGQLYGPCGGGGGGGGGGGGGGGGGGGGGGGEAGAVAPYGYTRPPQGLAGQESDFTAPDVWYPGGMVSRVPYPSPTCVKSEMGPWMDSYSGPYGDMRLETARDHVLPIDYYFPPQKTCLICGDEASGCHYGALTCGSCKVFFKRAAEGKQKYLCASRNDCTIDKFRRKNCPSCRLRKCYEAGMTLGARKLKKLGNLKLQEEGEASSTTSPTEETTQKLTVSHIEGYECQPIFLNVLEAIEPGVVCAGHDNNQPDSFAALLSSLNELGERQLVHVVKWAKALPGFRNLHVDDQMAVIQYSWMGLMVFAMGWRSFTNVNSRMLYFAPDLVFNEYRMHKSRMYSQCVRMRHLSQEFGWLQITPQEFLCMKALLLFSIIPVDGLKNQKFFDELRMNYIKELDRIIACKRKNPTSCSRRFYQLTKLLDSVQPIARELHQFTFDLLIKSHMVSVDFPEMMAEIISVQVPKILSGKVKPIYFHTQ

[5] = test system: Mus musculus; assay: Antiandrogenic activity in ICR mouse assessed as reduction of ventral prostate weight at 25 mg/kg, po bid administered for 7 days relative to control; format: functional, Prostate gland; set-up: scale not given: the % may be the effect or the level left; outline: as §1
[6] = (§2) Antitumor activity against human LNCaP-FGC cells expressing androgen receptor W741C/[…] mutant xenografted in castrated BALB/c nude mouse assessed as effect on tumor volume at 25 mg/kg, po bid administered for 29 days measured on day 28 (reference value: 402 +/- 47.7 mm3); format: functional, LNCaP-Clone-FGC
[7] = target: T1, Androgen receptor; assay: Displacement of [17-alpha-methyl-3H]-mibolerone from human androgen receptor T877A mutant expressed in HEK293 derived FreeStyle293F cells after 3 hrs; format: cell-based
[8] = target: T2, Androgen receptor; assay: Displacement of [17-alpha-methyl-3H]-mibolerone from human androgen receptor expressed in HEK293 derived FreeStyle293F cells after 3 hrs; format: cell-based
[9] = target: T2, Androgen receptor; assay: Antagonist activity at human androgen receptor expressed in COS7 cells assessed as inhibition of DHT-induced luciferase activity after 24 hrs by reporter gene assay; format: functional, cell-based, COS-7
[10] = test system: Mus musculus; assay: Antiandrogenic activity in ICR mouse assessed as ventral prostate weight at 7.5 mg/kg, po bid administered for 7 days (reference value: 14.6 +/- […]); format: functional, Prostate gland; outline: as §1
[11] = test system: Mus musculus; assay: Antiandrogenic activity in ICR mouse assessed as reduction of ventral prostate weight at 7.5 mg/kg, po bid administered for 7 days relative to control; format: functional, Prostate gland; set-up: scale not given: the % may be the effect or the level left; outline: as §1
[12] = Solubility in aqueous buffer solution at pH 6.8; format: physicochemical
Outline: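 DMSO stock added to aqueous buffer at pH 6.8 and incubated. Precipitate removed by filtration; filtrate concentration measured by HPLC.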

[13] = test system: Mus musculus; assay: Antiandrogenic activity in ICR mouse assessed as ventral prostate weight at 2.5 mg/kg, po bid administered for 7 days (reference value: 14.6 +/- […]); format: functional, Prostate gland; outline: as §1
[14] = Antitumor activity against human JDCaP cells expressing wild type AR xenografted in testosterone propionate-challenged castrated BALB/c nude mouse assessed as decrease in tumor volume at 3.125 mg/kg, po bid administered for 29 days measured on day 28 relative to control; format: functional
Outline: (§3)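 Nude mice carrying JDCaP tumours, n = 7 per group, castrated and given s.c. testosterone propionate 0.2 mg/kg once daily for 29 days. Oral twice-daily dosing in 0.5% methylcellulose over the same period; controls get vehicle plus TP. Tumour volume measured weekly. T/C = increase in tumour volume versus control × 100.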

[15] = target: T3, Androgen receptor (Homo sapiens, UniProt P10275, W742C); assay: Agonist activity at human androgen receptor W741C mutant expressed in COS7 cells assessed as luciferase activity after 24 hrs by reporter gene assay; format: functional, cell-based, COS-7
[16] = target: T3, Androgen receptor; assay: Antagonist activity at human androgen receptor W741C mutant expressed in COS7 cells assessed as inhibition of DHT-induced luciferase activity after 24 hrs by reporter gene assay; format: functional, cell-based, COS-7
[17] = Antitumor activity against human JDCaP cells expressing wild type AR xenografted in testosterone propionate-challenged castrated BALB/c nude mouse assessed as decrease in tumor volume at 6.25 mg/kg, po bid administered for 29 days measured on day 28 relative to control; format: functional; outline: as §3
[18] = AUC in mouse at 5 mg/kg, po; format: ADME, organism-based; set-up: dose 5 mg/kg, route oral; conditions: plasma
Outline: (§4)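 Mice given a single oral 5 mg/kg dose; n = 3. AUC, bioavailability (F) and mean residence time derived from plasma exposure.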

[19] = target: T1, Androgen receptor; assay: Antagonist activity at human androgen receptor T877A mutant expressed in COS7 cells assessed as inhibition of DHT-induced luciferase activity after 24 hrs by reporter gene assay; format: functional, cell-based, COS-7
[20] = test system: Mus musculus; assay: Antiandrogenic activity in ICR mouse assessed as ventral prostate weight at 25 mg/kg, po bid administered for 7 days (reference value: 14.6 +/- […]); format: functional, Prostate gland; outline: as §1
[21] = as §2, with “decrease in prostate specific antigen level in plasma” for “effect on tumor volume”, “35.8” for “402”, “10.7 ng/mL)” for “47.7 mm3)”; format: functional, LNCaP-Clone-FGC
[22] = Antitumor activity against human JDCaP cells expressing wild type AR xenografted in testosterone propionate-challenged castrated BALB/c nude mouse assessed as decrease in tumor volume at 3.125 mg/kg, po bid administered for 29 days measured on day 28 (reference value: 681.8 +/- 75 mm3); format: functional; outline: as §3
[23] = Oral bioavailability in mouse at 5 mg/kg; format: ADME, organism-based; conditions: in vivo; outline: as §4
[24] = Mean residence time in mouse at 5 mg/kg, po; format: ADME, organism-based; set-up: dose 5 mg/kg, route oral; conditions: in vivo; outline: as §4
[25] = test system: Mus musculus; assay: Toxicity in BALB/c mouse assessed as body weight at 25 mg/kg, po bid administered for 29 days measured on day 28 (reference value: 17.6 +/- 0.4g); format: organism-based; set-up: dose 25 mg/kg, route oral; conditions: in vivo, 696 h
[26] = Antitumor activity against human JDCaP cells expressing wild type AR xenografted in testosterone propionate-challenged castrated BALB/c nude mouse assessed as decrease in tumor volume at 6.25 mg/kg, po bid administered for 29 days measured on day 28 (reference value: 681.8 +/- 75 mm3); format: functional; outline: as §3
[27] = Antitumor activity against human JDCaP cells expressing wild type AR xenografted in testosterone propionate-challenged castrated BALB/c nude mouse assessed as decrease in tumor volume at 20 mg/kg, po qd administered for 29 days measured on day 28 relative to control; format: functional
Outline: (§5)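 JDCaP tumours in nude mice (n=7) castrated the day after grouping. Testosterone propionate 0.2 mg/kg sc once daily for 29 days. Oral drug or 0.5% methylcellulose vehicle for the same period. Tumour volume measured weekly. T/C = volume increase vs testosterone-treated vehicle control × 100.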

[28] = (§6) Antitumor activity against human LNCaP-FGC cells expressing androgen receptor W741C/[…] mutant xenografted in castrated BALB/c nude mouse assessed as effect on tumor volume at 20 mg/kg, po qd administered for 29 days measured on day 28 relative to control; format: functional, LNCaP-Clone-FGC
Outline: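 LNCaP-cxD2 flank xenografts in BALB/c nude mice, grouped at ~200 mm3 (n=7) and castrated next day. Oral dosing for 29 days, vehicle 0.5% methylcellulose. Weekly caliper volumes. T/C = tumour volume increase vs castration (vehicle) group × 100.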

[29] = as §6, with “decrease in prostate specific antigen level in plasma” for “effect on tumor volume”, “(reference value: 35.8 +/- 10.7 ng/mL)” for “relative to control”; format: functional, LNCaP-Clone-FGC
Outline: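 LNCaP-cxD2 flank xenografts in castrated BALB/c nude mice (n=7), grouped at ~200 mm3. Oral dosing for 29 days from castration, vehicle 0.5% methylcellulose. Blood taken at study end for plasma PSA.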

[30] = test system: Mus musculus; assay: Toxicity in BALB/c mouse assessed as body weight at 20 mg/kg, po qd administered for 29 days measured on day 28 (reference value: 17.6 +/- 0.4g); format: organism-based; set-up: dose 20 mg/kg, route oral; conditions: in vivo, 696 h
[31] = Antitumor activity against human LNCaP-FGC cells expressing androgen receptor W741C/[…] mutant xenografted in castrated BALB/c nude mouse assessed as effect on tumor volume at 20 mg/kg, po qd administered for 29 days measured on day 28 (reference value: 402 +/- 47.7 mm3); format: functional, LNCaP-Clone-FGC
[32] = Antitumor activity against human JDCaP cells expressing wild type AR xenografted in testosterone propionate-challenged castrated BALB/c nude mouse assessed as decrease in tumor volume at 20 mg/kg, po bid administered for 29 days measured on day 28 (reference value: 1736.6 +/- 486.2 mm3); format: functional; outline: as §5
[33] = test system: Mus musculus; assay: Antiandrogenic activity in ICR mouse assessed as reduction of ventral prostate weight at 100 mg/kg, po qd administered for 7 days relative to control; format: functional, Prostate gland; set-up: scale not given: the % may be the effect or the level left
Outline: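 Male ICR mice, 8 weeks old, n=8, dosed orally for seven days with vehicle and castrated groups. Prostate weighed the day after the last dose. % reduction = treated-group weight decrease ÷ castrated-group decrease × 100.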

T1 sequence (P10275 whole entry T878A): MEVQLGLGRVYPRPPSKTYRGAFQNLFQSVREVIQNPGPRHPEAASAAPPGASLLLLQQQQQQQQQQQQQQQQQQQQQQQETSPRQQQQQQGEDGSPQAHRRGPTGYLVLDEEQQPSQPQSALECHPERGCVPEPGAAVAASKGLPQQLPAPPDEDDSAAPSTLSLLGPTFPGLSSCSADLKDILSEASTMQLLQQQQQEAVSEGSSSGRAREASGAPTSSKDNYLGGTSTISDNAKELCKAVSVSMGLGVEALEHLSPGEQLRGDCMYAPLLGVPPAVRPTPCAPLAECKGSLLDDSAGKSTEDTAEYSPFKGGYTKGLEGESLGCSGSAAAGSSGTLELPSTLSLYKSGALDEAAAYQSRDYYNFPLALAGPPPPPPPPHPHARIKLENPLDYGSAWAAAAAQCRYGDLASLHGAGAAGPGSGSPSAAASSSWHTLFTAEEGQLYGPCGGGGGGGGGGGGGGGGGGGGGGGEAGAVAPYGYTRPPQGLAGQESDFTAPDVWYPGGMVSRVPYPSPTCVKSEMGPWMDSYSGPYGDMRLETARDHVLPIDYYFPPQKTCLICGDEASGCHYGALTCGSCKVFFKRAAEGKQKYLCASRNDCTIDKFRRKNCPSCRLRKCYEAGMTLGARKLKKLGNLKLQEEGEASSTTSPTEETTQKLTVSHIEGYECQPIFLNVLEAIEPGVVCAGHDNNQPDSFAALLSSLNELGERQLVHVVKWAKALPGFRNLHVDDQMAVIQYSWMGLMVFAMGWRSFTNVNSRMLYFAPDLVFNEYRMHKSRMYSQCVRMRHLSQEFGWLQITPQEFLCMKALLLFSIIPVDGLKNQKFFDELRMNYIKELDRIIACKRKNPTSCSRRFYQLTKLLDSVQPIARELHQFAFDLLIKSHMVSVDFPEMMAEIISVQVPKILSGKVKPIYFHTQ
T3 sequence (P10275 whole entry W742C): as the sequence (P10275 whole entry T878A) above, with W742C, A878T counted along it

Cc1c(C#N)c(-c2ccc(C#N)cc2)c(C)n1Cc1cnc(Cl)c(CO)c1
T/C [1]: 15.8%
EC50 [2]: > 10000 nM
Activity [3]: 16%
EC50 [4]: > 10000 nM
Activity [5]: 74%
Activity [6]: 269.3 mm3
IC50 [7]: 100 nM
IC50 [8]: 37 nM
IC50 [9]: 25 nM
Activity [10]: 12.2 mg
Activity [11]: 31%
solubility [12]: 15 µg/mL (≈ 39.8 µM)
Activity [13]: 13.4 mg
T/C [14]: -44.7%
EC50 [15]: > 10000 nM
IC50 [16]: 280 nM
T/C [17]: -44.8%
AUC [18]: 19200 ng·h/mL
IC50 [19]: 110 nM
Activity [20]: 8.9 mg
Activity [21]: 1 ng/mL
Activity [22]: 88.4 mm3
bioavailability [23]: 104%
MRT [24]: 4.85 h
Activity [25]: 22.9 g
Activity [26]: 94.8 mm3

CC(O)(CS(=O)(=O)c1ccc(F)cc1)C(=O)Nc1ccc(C#N)c(C(F)(F)F)c1 (stereo not drawn) [BICALUTAMIDE]
T/C [27]: -70.2%
T/C [28]: 137.9%
Activity [29]: 38.5 ng/mL
Activity [30]: 17.9 g
Activity [31]: 461.5 mm3
Activity [32]: 212.2 mm3
Activity [33]: 40%
